Data as given in paper PMC11718131 (Communications Biology, 2025).
Peptide text beside a SMILES is read from it. * marks the point of attachment. Cbz = O=C(OCc1ccccc1)*

Legend:
[1] = Huntington's disease; cited from earlier work
wildtype (WT) CA2 = details: in words; cited from earlier work
[2] = cited from earlier work
[3] = test system: proteasome; GFP-CA2-DRD fusion in Jurkat cells; assay: Proteasome inhibition assay; type: cell-based, human; details: 10 µM MG132, 4 h without ACZ after 24 h ACZ; versus vehicle
Summary of the method: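 Cells then washed with fresh media and split in two: one arm […] 10 µM MG132 for 4 h. GFP expression read by flow cytometry.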

For `CC1(C)CC(Oc2ccc(-c3ccc(-c4cn[nH]c4)cc3O)nn2)CC(C)(C)N1` [branaplam], the “clinical trial outcome” value [1] is given as “halted because of drug-related side effects”.
In the case of `CC(=O)Nc1nnc(S(N)(=O)=O)s1` [ACZ, acetazolamide], the “affinity to CA2” value (wildtype (WT) CA2) is given as “low nanomolar affinity”, the “total in vivo exposure levels” value ([2]; FDA-approved and clinically used doses) is given as ~ 100 µM and the “total concentrations in plasma and other tissues” value ([2]; approved doses, in words) is given as “micromolar range”.
In the case of `CC(C)C[C@@H](C=O)NC(=O)[C@H](CC(C)C)NC(=O)[C@H](CC(C)C)NC(=O)OCc1ccccc1` [MG132] (Cbz-Leu-Leu-Leu-aldehyde), the “decrease in GFP levels after ACZ withdrawal” value [3] is reported as “smaller decrease in GFP levels”.
